Consider eight compounds from publication PMC6247954 (Cell, 2018).

Series [1] has as its system YB5 cells (silenced CMV-GFP). The series is described as follows: GFP reactivation in YB5 measured by flow cytometry. Type of series: cell-based, human. The conditions noted are these: for GFP reactivation by GSK-3 inhibitors: YB5, multiple doses, single exposure for four days.
For series [2], the system named is YB5 cells. The series is described as follows: qPCR of hypermethylated silenced genes in YB5. The series is classed as cell-based, human. The conditions noted are these: for reactivation of SYNE1 and MGMT: YB5, 24hr treatment, qPCR.
The subject of series [3] is YB5 cells. Put plainly: Time-course RNA-seq in YB5. The conditions noted are these: after excluding genes downregulated at 2hr/4hr. Type of series: cell-based, human.
For series [4], the system named is GFP and GLDC expression in tumors. Put plainly: Pharmacodynamics study in NSG mice. The conditions noted are these: two-week every other day treatment, qPCR. Type of series: in vivo. In a few lines:
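Six gender-matched 8–10-week-old NSG mice randomised to vehicle or drug. 2×10^6 cells injected into the flank. 20mg/kg test compound given i.p. every other day for two weeks, starting when tumours were palpable 9 days after engraftment. Tumours homogenised, total mRNA extracted, expression measured by qPCR; N=3, mean+SEM, Student's t-test.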

The test system of the next series is substrates of CDK4/6. Put plainly: Western Blot of CDK substrates after MC180295 treatment. Type of series: cell-based. The following applies: 2hrs treatment.
In a further series the test system is SW48. The series is described as follows: s.c. SW48 xenograft model in NSG mice. The series is classed as in vivo. Summed up: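 2×10^6 SW48 cells injected s.c. into the flank of randomly assigned, gender-matched 8–10-week-old NSG mice. Once tumours were palpable, 20mg/kg test compound or vehicle given i.p. every other day, for 10 weeks. Tumour size measured by caliper (mean+SEM, Student's t-test); survival recorded in days.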

Series [5] deals with pSer2 of RNAPII CTD (CDK9 target). The series is described as follows: Western Blot of CDK substrates after MC180295 treatment. The series is classed as cell-based. The following applies: 2hrs treatment.
A further series deals with panel of 250 kinases. The series is described as follows: Kinome screening of 250 kinases at 1μM. The series is classed as biochemical, human. In a few lines:
(§1)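 Kinase assays were run by a contract lab on a microfluidic mobility-shift platform. Each target kinase was incubated with fluorescently labelled substrate and test compound in a standardized reaction mixture.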

For the next series, the target named is GSK-3β (Homo sapiens, UniProt P49841). Put plainly: Kinome screening of 250 kinases at 1μM. Type of series: biochemical. In a few lines: as §1
Another series addresses GSK-3α (Homo sapiens, UniProt P49840). Put plainly: Kinome screening of 250 kinases at 1μM. The series is classed as biochemical. In a few lines:
as §1

For another series, the target named is CDK9/CyclinT1 (Homo sapiens, UniProt P50750). Put plainly: Isotope kinase activity assay with recombinant CDK9/CyclinT1 and BRG1. Type of series: biochemical. The conditions noted are these: 1μM inhibitor, 32γ-ATP. Summed up: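 Recombinant active full-length CDK9/Cyclin T1 (1.2 μg) pre-incubated 15 min with or without 1μM test compound. Purified BRG1 (0.8 μg) then added, 1 hr at 30 °C in KAS buffer containing 5μCi/μl 32γ-ATP. Reaction stopped by heating at 65 °C for 5 min.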

Another series concerns YB5. The series is described as follows: Cell cycle analysis by propidium iodide staining. The series is classed as cell-based, human. The conditions noted are these: four days after single exposure. Summed up: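 YB5 cells received a single drug dose 24 h after seeding, with drug-free medium replaced three days later. They were analysed four days after treatment by propidium iodide staining and FACSCalibur flow cytometry. Sub-G1 fraction was taken as the apoptotic proportion. N=3.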

For another series, the system named is SW48-luc cells. Put plainly: i.p. SW48-luc model in NSG mice. Type of series: in vivo. In a few lines: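 SW48 cells transfected with ffluc2-eGFP, GFP-positive cells sorted one week later and expanded. Cells injected i.p. into male and female age- and gender-matched NSG mice. Once tumour burden was seen by bioluminescence, mice randomised to 5–20mg/kg test compound or solvent i.p. every other day (3 vehicle, 5 treated). Imaged 5 min after i.p. D-luciferin. Endpoint: natural death or ascites; survival by log-rank (Mantel-Cox).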

A further series has as its system HL60 cell line. Put plainly: HL60 differentiation. Type of series: cell-based, human. The following applies: single dose exposure for four days. Summed up: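 HL60 cells received one dose 24 h after seeding, drug-free medium on day 3, and analysis on day 4. Cells were washed and stained with PI plus FITC-CD11b or isotype IgG, then read on a Guava flow cytometer. Positive controls were 1μM ATRA and 1.25% DMSO.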

In series [6] the test system is cancer cell lines vs normal lung fibroblast (IMR90). Put plainly: Anti-proliferation assay. The conditions noted are these: four days after one-time exposure; 5μM HH1 or 0.1μM MC180295. The series is classed as cell-based, human. In a few lines: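 Cells seeded in 96-well plates at 40% confluency. Medium refreshed next day, test compound added directly, then cultured two more days at 37°C. Drug-free medium on day four. Cells trypsinised on day 5, mixed 1:1 with trypan blue and counted on an automated counter. Each sample counted at least three times and averaged; triplicate wells per condition.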

Another series has as its system CDK1/2 substrates. Put plainly: Western Blot of CDK substrates after MC180295 treatment. The following applies: 2hrs treatment. Type of series: cell-based.
A further series deals with human T lymphocytes. Put plainly: Humanized PBMC NSG mice. Type of series: in vivo. The conditions noted are these: 10 mg/kg or 20 mg/kg for 14 days.
The subject of the next series is YB5 and HCT116. The series is described as follows: Soft agar colony formation assay. Type of series: cell-based, human. The following applies: single dose pre-exposure for four days. Summed up: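 Cells were pretreated with a range of test compound concentrations, kept in drug for two more days, and switched to drug-free medium the day before seeding (four days total). 1000 cells were plated in Noble agar with 2x medium (20% FBS, 2% penicillin/streptomycin). Plates were grown two weeks at 37°C, then stained with 0.005% crystal violet in 10% EtOH.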

For another series, the system named is ID8. The series is described as follows: ID8-VEGF-Defensin syngeneic ovarian cancer mouse model. The series is classed as in vivo. Summed up: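 Female C57BL/6NHsd mice aged 7–8 weeks were injected i.p. with 2.5×10^5 ID8-VEGF-Defensin mouse ovarian cancer cells. From day 3, test compound (1 or 10 mg/kg) or vehicle (5% DMSO in PBS) was given i.p. every 3 days for the whole experiment. Groups were randomly assigned.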

A further series deals with CDK4. The following applies: read-out: IC50 for CDK4; ref Asghar et al., 2015; cited from earlier work.
In a further series the test system is CDK1. The conditions noted are these: read-out: IC50 for CDK1; ref Asghar et al., 2015; cited from earlier work.
Another series concerns CDK9. The following applies: read-out: IC50 for CDK9; ref Asghar et al., 2015; cited from earlier work.

Sequence of CDK9/CyclinT1 (P50750 whole entry): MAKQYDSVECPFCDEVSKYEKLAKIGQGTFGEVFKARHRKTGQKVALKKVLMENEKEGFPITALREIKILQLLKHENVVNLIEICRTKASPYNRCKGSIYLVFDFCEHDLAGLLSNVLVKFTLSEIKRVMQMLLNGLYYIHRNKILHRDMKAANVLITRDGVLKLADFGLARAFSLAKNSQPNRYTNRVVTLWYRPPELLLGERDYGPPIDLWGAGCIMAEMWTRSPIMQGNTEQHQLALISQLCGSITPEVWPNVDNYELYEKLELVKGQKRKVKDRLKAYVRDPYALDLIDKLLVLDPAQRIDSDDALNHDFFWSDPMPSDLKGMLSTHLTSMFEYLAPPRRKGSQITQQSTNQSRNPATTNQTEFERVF
Sequence of CDK9/CyclinT1 (O60563 whole entry partner): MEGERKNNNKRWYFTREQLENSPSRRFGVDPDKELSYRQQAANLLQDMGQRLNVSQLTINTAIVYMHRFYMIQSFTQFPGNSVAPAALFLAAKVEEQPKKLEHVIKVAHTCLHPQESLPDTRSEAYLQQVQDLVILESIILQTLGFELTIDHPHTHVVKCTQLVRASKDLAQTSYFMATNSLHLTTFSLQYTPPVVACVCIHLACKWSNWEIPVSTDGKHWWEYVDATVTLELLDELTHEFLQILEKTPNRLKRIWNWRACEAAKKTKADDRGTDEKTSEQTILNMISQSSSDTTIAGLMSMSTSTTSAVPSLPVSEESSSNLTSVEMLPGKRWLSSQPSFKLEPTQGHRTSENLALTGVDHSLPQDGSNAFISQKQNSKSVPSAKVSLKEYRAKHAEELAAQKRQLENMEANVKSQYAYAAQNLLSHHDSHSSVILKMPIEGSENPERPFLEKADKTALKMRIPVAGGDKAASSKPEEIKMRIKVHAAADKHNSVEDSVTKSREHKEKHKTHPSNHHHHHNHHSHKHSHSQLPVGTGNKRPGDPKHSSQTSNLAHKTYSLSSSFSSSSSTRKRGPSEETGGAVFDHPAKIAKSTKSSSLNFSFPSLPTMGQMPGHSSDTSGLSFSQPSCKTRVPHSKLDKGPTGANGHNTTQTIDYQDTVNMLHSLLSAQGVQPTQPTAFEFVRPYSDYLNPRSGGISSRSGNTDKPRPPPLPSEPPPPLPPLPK
Sequence of GSK-3α (P49840 whole entry): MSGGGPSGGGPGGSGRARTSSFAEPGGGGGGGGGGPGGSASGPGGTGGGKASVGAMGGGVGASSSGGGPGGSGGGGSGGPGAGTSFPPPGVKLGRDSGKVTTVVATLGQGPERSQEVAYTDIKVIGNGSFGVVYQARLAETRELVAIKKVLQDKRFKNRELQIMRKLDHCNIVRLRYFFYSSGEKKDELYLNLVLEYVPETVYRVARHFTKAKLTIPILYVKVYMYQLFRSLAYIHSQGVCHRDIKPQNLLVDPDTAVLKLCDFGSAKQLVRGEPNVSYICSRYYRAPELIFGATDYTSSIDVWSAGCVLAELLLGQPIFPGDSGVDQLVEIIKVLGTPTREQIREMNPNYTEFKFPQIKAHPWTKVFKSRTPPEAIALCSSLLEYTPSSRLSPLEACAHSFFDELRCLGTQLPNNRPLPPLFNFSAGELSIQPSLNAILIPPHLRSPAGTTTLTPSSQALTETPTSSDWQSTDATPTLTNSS
Sequence of GSK-3β (P49841 whole entry): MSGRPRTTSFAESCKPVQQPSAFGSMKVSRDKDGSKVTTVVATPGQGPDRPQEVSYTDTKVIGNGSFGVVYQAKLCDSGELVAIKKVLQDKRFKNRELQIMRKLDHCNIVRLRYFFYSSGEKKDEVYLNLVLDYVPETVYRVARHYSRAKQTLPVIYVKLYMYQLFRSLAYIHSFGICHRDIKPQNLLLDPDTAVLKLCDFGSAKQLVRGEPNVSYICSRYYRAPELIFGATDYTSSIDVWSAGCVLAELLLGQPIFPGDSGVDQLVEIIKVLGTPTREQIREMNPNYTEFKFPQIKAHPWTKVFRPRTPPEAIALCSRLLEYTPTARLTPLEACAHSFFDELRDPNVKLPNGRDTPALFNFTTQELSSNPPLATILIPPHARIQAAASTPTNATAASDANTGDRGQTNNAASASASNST

As for `Cc1c[nH]c(-c2cnc(NCCNc3ccc(C#N)cn3)nc2-c2ccc(Cl)cc2Cl)n1` [CHR99021], in series [1], the “GFP reactivation by GSK-3 inhibitors” value was “no GFP reactivation”.

Regarding `Nc1ncn([C@H]2C[C@H](O)[C@@H](CO)O2)c(=O)n1` [DAC, decitabine], the “time to reactivation of hypermethylated genes” value in the series on YB5 cells [2] (YB5, daily 100nM, for most genes) was “at least 24 hrs”. For the same compound, the “silenced genes (RPKM < 0.31) up” value in the series on YB5 cells [3] amounted to 1238 genes.

In the case of `[Cl-].[Li+]` [LiCl], the “GFP reactivation by GSK-3 inhibitors” value in [1] is on record as “no GFP reactivation”.

Turning to `Nc1nc(N[C@H]2CC3CCC2C3)sc1C(=O)c1ccccc1[N+](=O)[O-]` (stereo partly drawn) [MC180295, (4-amino-2-(((2S)-bicyclo[2.2.1]heptan-2-yl)amino)thiazol-5-yl)(2-nitrophenyl)methanone], the “reactivation of GFP and GLDC in tumors” value in series [4] was “reactivated GFP and GLDC in a dose dependent manner”. The “effect on substrates of CDK4/6” value in the series on substrates of CDK4/6 was “only affected at substantially higher doses”. In the series on SW48 (20mg/kg i.p. qod), the mouse survival result is recorded as “improved mouse survival”. In the series on SW48 (20mg/kg qod), the “toxicity as measured by body weight” value is listed as “without causing overt toxicity” and the tumor growth entry was “tumors grew slower”. In series [5], the “dephosphorylation of Ser2 (pSer2)” value was “dephosphorylated at nanomolar doses”. Further, in the series with panel of 250 kinases, the “selectivity within the human kinome” value was “highly selective against CDKs”. Also, the “inhibition of GSK-3β” value against GSK-3β is “inhibited”. Also, the “inhibition of GSK-3α” value against GSK-3α is on record as “inhibited”. Besides, the “phosphorylation of RNA-Pol-ll CTD, BRG1 and CDK9 by CDK9” value on CDK9/CyclinT1 is reported as “unphosphorylated after CDK9 inhibition”. In the series with YB5, the cell cycle arrest result is “no cell cycle arrest” and the sub-G1 subpopulation entry is given as “an increase in the sub-G1 subpopulation”. Besides, the body weights entry with SW48-luc cells (every other day treatment) was “did not affect body weights”. Moreover, the “survival of the mice” value in the series with SW48-luc cells (i.p. every other day, log-rank test) is reported as “significantly extend survival”. In series [1] (YB5, 500nM, four days after single dose), the “GFP+ cells” value is recorded as ~ 60%. Besides, in [1] (YB5, four days after single dose), the “concentration active for GFP reactivation” value was 50 nM. In the series with HL60 cell line, the “induction of differentiation marker CD11b” value was “significant induction”. Besides, the “reduction of proliferation, cancer cells compared to IMR90” value in series [6] is reported as “more effective in reducing proliferation of cancer cells”. Also, the “effect on CDK1/2 substrates” value with CDK1/2 substrates is reported as “not affected at all”. Moreover, in the series with human T lymphocytes, the “killing of human T lymphocytes in vivo” value is “did not kill human T lymphocytes”; the “ratio of CD4 and CD8 T cells in vivo” value was “did not affect the ratio of CD4 and CD8 T cells”. In the series with YB5 and HCT116, the “reduction of colony formation in soft agar” value is listed as 30–80%.

In the case of `O=C(/C=C/N1C[C@H]2C[C@@H]1CN2c1ccccn1)c1ccccc1O` [PFI-3], in series [1] (YB5, 72hr daily pretreatment followed by 24hr co-treatment with HH1 or iCDK9), the “effect on GFP activation by CDK9 inhibitors” value was “inhibited GFP activation by CDK9 inhibitors in a dose-dependent manner”.

In the case of `CC(C)(C)c1cnc(CSc2cnc(NC(=O)C3CCNCC3)s2)o1` [SNS-032], in the series with ID8 (10mg/kg), the survival result is “extended survival” and the “tumor burden (ascites fluid)” value is on record as “reduced tumor burden”. Moreover, in the series on ID8 (flow cytometry of ascites), the “activated dendritic cells (CD80/CD86+ and CD11c/MHCII+) in the tumor microenvironment” value was “increased populations of activated dendritic cells”; the “immune cells (CD45+) and T cells (CD3+) in the tumor microenvironment” value was “increased populations of immune cells (CD45+) and T cells (CD3+)”. Further, the tumor growth entry with SW48 (20mg/kg qod) was “tumors grew slower”.

For the compound `CN1CC[C@H](c2c(O)cc(O)c3c(=O)cc(-c4ccccc4Cl)oc23)[C@H](O)C1` [flavopiridol], the IC50 was […] in the series with CDK4, […] in the series with CDK1 and […] with CDK9. For the same compound, at CDK9/CyclinT1, the “phosphorylation of RNA-Pol-ll CTD, BRG1 and CDK9 by CDK9” value is given as “unphosphorylated after CDK9 inhibition”. The “reactivation of SYNE1 and MGMT” value in the series on YB5 cells [2] was “led to gene reactivation”.

As for `NC1CCC(Nc2cc(-c3cccc(NCc4cccc(F)c4)n3)c(Cl)cn2)CC1` (centres unmarked) [iCDK9], in the series with YB5 cells [2], the “reactivation of SYNE1 and MGMT” value is “led to gene reactivation”.
